In ChEMBL document CHEMBL1149300, “Novel retinoic acid metabolism blocking agents endowed with multiple biological activities are efficient growth inhibitors of human breast and prostate cancer cells in vitro and a human breast tumor xenograft in nude mice” (J Med Chem, 2004):
The source made the active and inactive calls. No cut-off for these calls is given here.

Assays:
[1] = tested on: MDA-MB-231; experiment: Growth inhibition of human MDA-MB-231 cells up to 10 uM after 6 days by MTT assay; format: functional, cell-based
[2] = tested on: MCF7; experiment: Reduction of tumor growth in MCF7 cells xenografted ovariectomized mouse at 0.033 mmol/kg, sc for 6 weeks relative to control; format: functional; conditions: Homo sapiens
Method in brief: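 Female ovariectomized nude mice received estrogen pellets. MCF-7 cells (2 × 10^6 in Matrigel) were injected sc into both flanks and grown 4-5 weeks to 200-300 mm3. Groups of n = 5 were dosed sc once daily, 6 days/week for 6 weeks, vehicle 0.3% HPC, 200 µL. Tumors were measured weekly by caliper, volume = (4/3)πr1²r2, and change was compared with vehicle controls.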

[3] = tested on: LNCaP; experiment: Growth inhibition of human LNCaP cells after 6 days by MTT assay; format: functional, cell-based; conditions: 144 h
Method in brief: (§1)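 LNCaP cells (1 × 10^4) on poly-L-lysine-coated wells, attached 36 h; PC-3 cells (1 × 10^4), uncoated, attached 24 h; both in RPMI 1640. Treated with a concentration range of drug for 6 days, medium changed every 3 days. MTT read-out at 540 nm; IC50 by nonlinear regression from at least two experiments.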

[4] = tested on: MCF7; experiment: Growth inhibition of human MCF7 cells after 6 days by MTT assay; format: functional, cell-based; conditions: MCF7, 144 h
Method in brief: (§2)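 MCF-7 (IMEM, 5% FBS) or T47D (RPMI 1640, 10% FBS) cells, 1 × 10^4 per well, adhered ~18 h, then exposed to 0.0001-10 µM drug (ethanol) for 6 days with media and drug renewed on day 4. MTT for 2 h, formazan dissolved in DMSO, A540. Triplicate wells, 2-3 experiments; IC50 by nonlinear regression.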

[5] = tested on: PC-3; experiment: Growth inhibition of human PC3 cells after 6 days by MTT assay; format: functional, cell-based; conditions: PC-3, 144 h; method in brief: as §1
[6] = tested on: MCF7; experiment: Antiproliferative effect against human MCF7 cells; format: functional, cell-based; method in brief: as §2
[7] = species on record: Mesocricetus auratus; experiment: Inhibition of ATRA hydroxylase in Syrian golden hamster liver microsome assessed ATRA metabolism using [11.12-3H]-ATRA; format: microsomes
Method in brief: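 Microsomes from male Syrian golden hamster liver, or from T47D cells pretreated with 1 µM ATRA. Incubation in 0.1 M phosphate buffer pH 7.4 with NADPH, MgCl2 and BSA, inhibitor in DMSO; 3 min preincubation at 37 °C, then [11,12-3H]-ATRA for 30 min at 37 °C under oxygen. Ethyl acetate extraction, reverse-phase HPLC with radiometric detection; percent polar metabolites; IC50 from dose-response curves.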

[8] = Displacement of [11,12-3H]ARTA from RARgamma; parameters: species or system Homo sapiens
Method in brief: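 Recombinant S-Tag RARα, RARβ or RARγ fusion protein extracts (10-30 µg/mL total protein) in HEPES pH 7.9 binding buffer. Incubated with 1 nM [3H]all-trans-RA and 0-500 nM test compound for 3 h at 27 °C. Nonspecific binding measured with a 200-fold excess of unlabeled RA; IC50 from dose-response curves, at least two experiments.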

[9] = tested on: T47D; experiment: Growth inhibition of human T47D cells after 6 days by MTT assay; format: functional, cell-based; conditions: 144 h; method in brief: as §2

For `CC1=C(/C=C/C(C)=C/C=C/C(C)=C/C(=O)O)C(C)(C)CCC1` [TRETINOIN], the Activity [1] was “inactive”, the Activity [2] was “inactive” and the IC50 [3] was 10000 nM. For the same compound, the IC50 [4] was 580 nM, the IC50 [5] was 2000 nM and the IC50 [6] was 584 nM. The Km [7] was 0.16 µM, the IC50 [8] was 10 nM and the IC50 [9] was 6 nM.
